From PMC7240809 (ACS Omega, 2020)
Each block holds one molecule with its values, some of them ahead of it.

Assays:
[1] = target: melanocortin 1 receptor (MC1R); conditions: read-out: binding affinity (Ki) to MC1R; cited from earlier work
[2] = target: MC3R; conditions: read-out: binding affinity to MC3R; cited from earlier work
[3] = target: MC5R; conditions: read-out: binding affinity to MC5R; cited from earlier work
[4] = target: MC5R (Homo sapiens) (UniProt P33032); conditions: cited from earlier work
[5] = target: MC3R (Homo sapiens) (UniProt P41968); conditions: cited from earlier work
[6] = target: MC4R (Homo sapiens) (UniProt P32245); conditions: cited from earlier work
[7] = target: MC1R (Homo sapiens) (UniProt Q01726); conditions: cited from earlier work
[8] = target: MC4R; conditions: read-out: binding affinity to MC4R; cited from earlier work
[9] = In vivo stability, radio-HPLC of mouse urine; set-up: species or system mice; conditions: 1 h p.i., intravenous
In short: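 Mice under 2% isoflurane received approximately 4–6 MBq 68Ga-labeled test peptide intravenously and recovered freely. At 1 h p.i. they were euthanized by CO2, and urine was collected. Urine was analyzed for metabolites by reversed-phase C18 HPLC in 21% acetonitrile with 0.1% TFA to give percent intact peptide. Three or four independent experiments were run.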

[10] = tested on: B16–F10 cells; assay: Internalization assay; type: cell-based, Mus musculus; conditions: 2 h, 37 °C
In short: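 B16–F10 mouse melanoma cells were grown in DMEM with 10% FBS and penicillin/streptomycin, then seeded overnight on poly-D-lysine plates. They were incubated with 68Ga-labeled test peptide at 37 °C with mild agitation for 30, 60, 90 or 120 min, then washed with PBS. Cells were trypsinized for the internalized fraction, and both fractions were gamma-counted in triplicate or quadruplicate.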

[11] = Biodistribution in C57BL/6J mice bearing B16–F10 melanoma; type: in vivo; conditions: C57BL/6J, mouse, total radioactivity; for tissue uptake at 1 h / tissue uptake at 2 h: intravenous; for tissue to tissue ratio at 1 h / tissue to tissue ratio at 2 h: iv
In short: (§1)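 Male C57BL/6J mice (8–12 weeks) were inoculated subcutaneously on the right dorsal flank with 1 × 10^6 B16–F10 cells and used at 6–8 mm tumor diameter. They received 1–2 MBq 68Ga-labeled test peptide by tail vein under anesthesia, with or without co-injected 0.5 mg BMS 470539. At 1 or 2 h p.i., blood and organs were weighed and gamma-counted. Uptake is %ID/g (mean ± SD); blocked vs unblocked compared by two-way ANOVA with Holm–Sidak.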

[12] = tested on: B16–F10 melanoma; assay: as above; type: in vivo
In short: as §1

Chain of UniProt P41968 (P41968 whole entry): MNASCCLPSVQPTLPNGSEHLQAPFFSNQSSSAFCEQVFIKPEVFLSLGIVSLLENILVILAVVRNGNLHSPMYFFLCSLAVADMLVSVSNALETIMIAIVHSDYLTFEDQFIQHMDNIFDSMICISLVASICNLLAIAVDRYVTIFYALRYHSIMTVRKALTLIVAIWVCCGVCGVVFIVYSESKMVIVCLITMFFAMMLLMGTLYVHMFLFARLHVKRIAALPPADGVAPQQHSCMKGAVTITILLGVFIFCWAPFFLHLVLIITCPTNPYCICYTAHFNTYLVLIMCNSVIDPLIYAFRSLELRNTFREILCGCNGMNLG
Chain of UniProt P32245 (P32245 whole entry): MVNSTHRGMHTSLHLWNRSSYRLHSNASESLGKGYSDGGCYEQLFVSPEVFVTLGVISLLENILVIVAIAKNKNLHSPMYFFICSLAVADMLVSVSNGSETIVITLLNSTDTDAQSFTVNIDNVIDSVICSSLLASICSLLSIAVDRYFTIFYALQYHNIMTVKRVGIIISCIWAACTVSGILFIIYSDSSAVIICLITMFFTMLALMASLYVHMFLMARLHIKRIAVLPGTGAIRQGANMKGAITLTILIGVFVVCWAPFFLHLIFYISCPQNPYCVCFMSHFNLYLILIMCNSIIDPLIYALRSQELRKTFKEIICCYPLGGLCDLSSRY
Chain of UniProt P33032 (P33032 whole entry): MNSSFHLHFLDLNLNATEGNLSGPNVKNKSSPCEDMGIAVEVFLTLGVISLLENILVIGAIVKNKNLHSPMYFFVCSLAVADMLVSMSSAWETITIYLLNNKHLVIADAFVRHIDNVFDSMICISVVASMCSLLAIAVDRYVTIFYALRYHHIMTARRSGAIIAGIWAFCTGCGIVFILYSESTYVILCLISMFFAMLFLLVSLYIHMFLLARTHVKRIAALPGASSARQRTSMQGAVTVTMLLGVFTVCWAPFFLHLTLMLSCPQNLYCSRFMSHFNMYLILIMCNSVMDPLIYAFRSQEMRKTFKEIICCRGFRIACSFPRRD
Chain of UniProt Q01726 (Q01726 whole entry): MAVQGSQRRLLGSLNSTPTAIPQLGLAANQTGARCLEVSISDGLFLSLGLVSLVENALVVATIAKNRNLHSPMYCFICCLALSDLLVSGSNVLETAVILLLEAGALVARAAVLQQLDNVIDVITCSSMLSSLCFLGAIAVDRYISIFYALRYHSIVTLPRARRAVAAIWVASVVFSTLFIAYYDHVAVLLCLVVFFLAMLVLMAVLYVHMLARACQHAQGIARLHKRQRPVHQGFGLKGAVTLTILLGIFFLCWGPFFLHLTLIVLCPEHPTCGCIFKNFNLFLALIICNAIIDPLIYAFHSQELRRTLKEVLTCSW

Molecule: Ac-Nle^4-Cyclo[Asp^5-His^6-D-Phe^7-Arg^8-Trp^9-Lys^10]αMSH4-10-NH2 [MTII]
Ki [1]: 0.69 nM | Ki [2]: 34.1 nM | Ki [3]: 46.1 nM

Molecule: αMSH (from UniProt P01189)
Ki [4]: 7160 nM | Ki [5]: 31.5 nM | Ki [6]: 900 nM | Ki [7]: 0.23 nM

Molecule: Alpha-melanocyte-stimulating hormone [αMSH]
Ki [8]: 900 nM

percentage of intact peptide [9]: ≥ 98% | tissue uptake at 1 h ([11]; B16F10 tumor): 6.33 ± 1.48 %ID/g | tissue uptake at 1 h ([11]; adrenal glands): 0.79 ± 0.72 %ID/g | tissue uptake at 1 h ([11]; blood): 0.65 ± 0.12 %ID/g | tissue uptake at 1 h ([11]; bone): 0.33 ± 0.18 %ID/g | tissue uptake at 1 h ([11]; heart): 0.24 ± 0.06 %ID/g | tissue uptake at 1 h ([11]; intestine, 0.5 mg): 0.17 ± 0.05 %ID/g | tissue uptake at 1 h ([11]; intestine): 0.34 ± 0.07 %ID/g | tissue uptake at 1 h ([11]; kidneys): 5.59 ± 0.88 %ID/g | tissue uptake at 1 h ([11]; liver): 0.53 ± 0.07 %ID/g | tissue uptake at 1 h ([11]; lungs): 0.69 ± 0.11 %ID/g | tissue uptake at 1 h ([11]; muscle): 0.16 ± 0.05 %ID/g | tissue uptake at 1 h ([11]; stomach): 0.22 ± 0.11 %ID/g | tissue uptake at 1 h ([11]; thyroid): 0.3 ± 0.08 %ID/g | tissue to tissue ratio at 1 h ([11]; tumor and blood): 9.94 ± 2.93 | tissue to tissue ratio at 1 h ([11]; tumor and bone): 23.3 ± 12.1 | tissue to tissue ratio at 2 h ([11]; tumor and bone): 52.7 ± 13.4 | tissue to tissue ratio at 1 h ([11]; tumor and kidneys): 1.13 ± 0.22 | tissue to tissue ratio at 1 h ([11]; tumor and liver): 11.9 ± 2.26 | tissue to tissue ratio at 2 h ([11]; tumor and liver): 11.8 ± 2.72 | tissue to tissue ratio at 1 h ([11]; tumor and muscle): 40.6 ± 11.9 | tissue uptake at 2 h ([11]; male, seminal glands): 0.04 ± 0.01 %ID/g | tissue uptake at 1 h ([11]; male, testes): 0.2 ± 0.06 %ID/g | tissue uptake at 2 h ([11]; male, testes): 0.07 ± 0.01 %ID/g | tumor/blood uptake ratio ([12]; 1 h p.i. blocked (n = 5), co-injection of 0.5 mg BMS 470539): 2.24 ± 0.40 | tumor/blood uptake ratio ([12]; 1 h p.i. unblocked (n = 5)): 9.94 | tumor/bone uptake ratio ([12]; 1 h p.i. unblocked (n = 5)): 23.3 | tumor/muscle uptake ratio ([12]; 1 h p.i. unblocked (n = 5)): 40.6 | tumor/blood uptake ratio ([12]; 2 h p.i. unblocked (n = 4)): 27.7 | tumor/bone uptake ratio ([12]; 2 h p.i. unblocked (n = 4)): 52.7 | tumor/muscle uptake ratio ([12]; 2 h p.i. unblocked (n = 4)): 125
Molecule: CCCC[C@H](NC(=O)CN1CCC(NC(=O)CN2CCN(CC(=O)O)CCN(CC(=O)O)CCN(CC(=O)O)CC2)CC1)C(=O)N[C@H]1CC(=O)NCCCC[C@@H](C(N)=O)N(C)C(=O)[C@H](Cc2c[nH]c3ccccc23)N(C)C(=O)[C@H](CCCNC(=N)N)N(C)C(=O)[C@@H](Cc2ccccc2)NC(=O)[C@H](Cc2cnc[nH]2)N(C)C1=O [[^68Ga]Ga-CCZ01099, metal not drawn]
radioactivity internalized [10]: 48% | reduction of tumor uptake by blocking ([12]; 1 h p.i., blocking with BMS 470539, p < 0.001): 91%
